Results collected from several papers.
Lines come from different studies, so protocols differ.
ADRA2B: Alpha-2B adrenergic receptor (ADRA2B, Homo sapiens, UniProt P18089)
PIK3CG: Phosphatidylinositol 4,5-bisphosphate 3-kinase catalytic subunit gamma isoform (PIK3CG, Homo sapiens, UniProt P48736)

Cc1cc(Oc2ncccc2CN2CCN(C(c3ccccc3)c3ccccc3)CC2)ccc1-c1c(C)c(=O)[nH]c(=O)n1C
Ki (ADRA2B; ligand displacement, radioligand): 172 nM

N#Cc1ccc2c(CN3CCOCC3)cc(-c3ccc([C@@H]4CCC(=O)N4)cc3)nc2c1
Kd (Advanced glycosylation end product-specific receptor (AGER, Homo sapiens, UniProt Q15109); binding, fluorescence): 1 nM

Cc1cc(Oc2ncccc2CN2CCN(c3ccccc3O)CC2)ccc1-c1c(C)c(=O)[nH]c(=O)n1C
Ki (ADRA2B; ligand displacement, radioligand): 97.5 nM

CCN1/C(=C/C(C)=O)Sc2ccc(F)cc21
Ki (ADRA2B; ligand displacement, radioligand): 987 nM

Cn1ccc(-c2ccc(-c3cc(C(=O)O)cc4cc(-c5ccc(C(F)(F)F)cc5)ccc34)cc2)n1
Ki (Sigma intracellular receptor 2 (TMEM97, Homo sapiens, UniProt Q5BJF2); cell-free assay, radioligand): 1900 nM

Cc1cc(Oc2ncccc2CN2CCN(c3ccccc3C)CC2)ccc1-c1c(C)c(=O)[nH]c(=O)n1C
Ki (ADRA2B; ligand displacement, radioligand): 28.4 nM

O=C1C(=Nc2ccc(Cl)cc2)c2ccccc2N1Cc1ccc(Br)cc1
IC50 (PIK3CG; enzyme activity, inhibitor, ADP detection): 5.93 nM

CN1CCc2nc(NC(=O)C3=NN(c4ccc(F)cc4)C(C(N)=O)C3)sc2C1 (stereo not drawn)
Kd (DDB1- and CUL4-associated factor 7 (Homo sapiens, UniProt P61962); binding, SPR): > 71000 nM

O=C1Nc2ccccc2/C1=N\c1ccc(Cl)cc1
IC50 (PIK3CG; enzyme activity, inhibitor, ADP detection): 34.4 nM

Cc1cc(Oc2ncccc2CN2CCN(c3cccc(Cl)c3Cl)CC2)ccc1-c1c(C)c(=O)[nH]c(=O)n1C
Ki (ADRA2B; ligand displacement, radioligand): 113 nM

O=C1C(=Nc2cccc(Cl)c2)c2ccccc2N1Cc1ccc([N+](=O)[O-])cc1
IC50 (PIK3CG; enzyme activity, inhibitor, ADP detection): 2.39 nM

CC(C)C[C@H](NC(=O)[C@H](CC(C)C)NC(=O)[C@H](Cc1c[nH]c2ccccc12)NC(=O)[C@H](CCC(N)=O)NC(=O)[C@@H](NC(=O)[C@H](Cc1ccccc1)NC(=O)[C@H](CC(=O)O)NC(=O)[C@H](CCC(N)=O)NC(=O)[C@H](C)NC(=O)[C@H](C)NC(=O)[C@H](CCCNC(=N)N)NC(=O)[C@H](CCC(=O)O)NC(=O)[C@H](CC(=O)O)NC(=O)[C@H](CC(C)C)NC(=O)[C@H](Cc1ccc(O)cc1)NC(=O)[C@H](CCCCN)NC(=O)[C@H](CO)NC(=O)[C@H](Cc1ccc(O)cc1)NC(=O)[C@H](CC(=O)O)NC(=O)[C@H](CO)NC(=O)[C@@H](NC(=O)[C@H](Cc1ccccc1)NC(=O)[C@@H](NC(=O)CNC(=O)[C@H](CCC(N)=O)NC(=O)C(C)(C)NC(=O)[C@@H](N)Cc1c[nH]cn1)[C@@H](C)O)[C@@H](C)O)C(C)C)C(=O)N[C@@H](CC(=O)O)C(=O)NCC(=O)NCC(=O)N1CCC[C@H]1C(=O)N[C@@H](CO)C(=O)N[C@@H](CC(C)C)C(=O)N[C@@H](CCCNC(=N)N)C(=O)N[C@@H](Cc1c[nH]cn1)C(=O)N[C@@H](Cc1ccc(O)cc1)C(=O)N[C@@H](CC(C)C)C(=O)N[C@@H](CC(N)=O)C(=O)N[C@@H](CC(C)C)C(=O)N[C@H](C(=O)N[C@H](C(=O)N[C@@H](CCCNC(=N)N)C(=O)N[C@@H](CCC(N)=O)C(=O)N[C@@H](CCCNC(=N)N)C(=O)N[C@@H](Cc1ccc(O)cc1)C(N)=O)[C@@H](C)O)C(C)C
EC50 (Neuropeptide Y receptor type 2 (NPY2R, Homo sapiens, UniProt P49146); reporter gene, agonist, luciferase): 0.4 nM
